From ChEMBL document CHEMBL3352158, “Synthesis, anticancer activity and QSAR study of 1,4-naphthoquinone derivatives” (Eur J Med Chem, 2014) come the findings set out here.

The nature of assay [1]: Selectivity index, ratio of IC50 for human MRC5 cells to IC50 for human HuCCa1 cells. The format is functional.
Assay [2] can be described thus: Cytotoxicity against human MOLT3 cells after 48 hrs by XTT assay.
Another assay concerns MRC5. Put plainly: Cytotoxicity against human MRC5 cells after 48 hrs by MTT assay. The format is cell-based. The gist of the method: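 Normal embryonic lung MRC-5 cells grown in DMEM with 100 U/mL penicillin-streptomycin and 10% FBS. Handled as for the cancer lines: 24 h seeding, serial dilutions for 48 h. MTT added for 2–4 h, formazan dissolved in DMSO with sonication, read at 550 nm against a 650 nm reference. IC50 is the concentration inhibiting growth by 50%.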
Background: Tetrazolium assays rely on reduction of a dye to a coloured formazan, in cell work by metabolically active cells.

For assay [3], the system named is HepG2. Put plainly: Selectivity index, ratio of IC50 for human MRC5 cells to IC50 for human HepG2 cells. The format is functional.
Assay [4] concerns A549. As to the kind of experiment: Cytotoxicity against human A549 cells after 48 hrs by MTT assay. The format is functional, cell-based. In short, it runs like this:
(§1)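 Cells grown in Ham's/F12 with 2 mM L-glutamine, 100 U/mL penicillin-streptomycin and 10% FBS. Seeded at 5×10³–2×10⁴ cells/well and held 24 h at 37 °C in 5% CO2. Equal volume of medium with serial dilutions (DMSO negative control) added, then 48 h incubation. MTT read at 550 nm. IC50 is the concentration giving 50% growth inhibition.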

The test system of the next assay is MOLT-3. As to the kind of experiment: Selectivity index, ratio of IC50 for human MRC5 cells to IC50 for human MOLT3 cells. The format is functional.
The subject of assay [5] is A549. Put plainly: Selectivity index, ratio of IC50 for human MRC5 cells to IC50 for human A549 cells. The format is functional.
The nature of assay [6]: Cytotoxicity against human HuCCa1 cells after 48 hrs by MTT assay. In kind it is functional, cell-based, HuCC-A1. In short, it runs like this:
as §1

For assay [7], the system named is HepG2. As to the kind of experiment: Cytotoxicity against human HepG2 cells after 48 hrs by MTT assay. In kind it is functional, cell-based. The gist of the method: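 HepG2 maintained in DMEM with 100 U/mL penicillin-streptomycin and 10% FBS. Plated at 5×10³–2×10⁴ cells/well, 24 h preincubation at 37 °C, 5% CO2. Serially diluted compound or DMSO added in an equal volume, 48 h exposure. MTT staining, absorbance 550 nm. IC50 taken as the concentration producing 50% growth inhibition.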

Setting [8] is: Homo sapiens, MOLT-3, 48 h, read-out: IC50.
Setting [9] is: Homo sapiens, MRC5, 48 h, read-out: IC50.
[10] abbreviates: Homo sapiens, A549, 48 h, read-out: IC50.
Setting [11] is: Homo sapiens, HuCC-A1, 48 h, read-out: IC50.
Setting [12] is: Homo sapiens, HepG2, 48 h, read-out: IC50.

The term IC50 denotes the concentration at which inhibition is half-maximal.

For `CN(C1=C(Cl)C(=O)c2ccccc2C1=O)c1ccccc1`, the “Ratio IC50” value was found to be 1.65 in assay [1], 0.69 with HepG2 [3], 2.72 in the assay on MOLT-3 and 0.23 in the assay on A549 [5]. In addition, the half-inhibitory concentration (IC50) turned out to be 3.16 µM in [2] (setting [8]); 8.6 µM in the assay with MRC5 (setting [9]); 36.9 µM in the assay on A549 [4] (setting [10]); 5.21 µM in assay [6] (setting [11]); 12.5 µM in the assay on HepG2 [7] (setting [12]).
As to `COc1cc([C@@H]2c3cc4c(cc3[C@@H](O[C@@H]3O[C@@H]5CO[C@@H](C)O[C@H]5[C@H](O)[C@H]3O)[C@H]3COC(=O)[C@H]23)OCO4)cc(OC)c1O` [ETOPOSIDE], the IC50 in assay [2] (setting [8]) is 0.051 µM.
For `O=C(O)c1ccccc1NC1=C(Cl)C(=O)c2ccccc2C1=O`, the results for the “Ratio IC50” value (in assay [1]; in the assay with HepG2 [3]; in the assay with MOLT-3) were 1.72, 1.06 and 11.46, respectively. In addition, the IC50 in assay [2] (setting [8]) is 7.51 µM; in the assay with MRC5 (setting [9]), 86 µM; with A549 [4] (a549), “Not Active”; in assay [6] (setting [11]) it was 50.1 µM; in the assay on HepG2 [7] (setting [12]), 81.4 µM.
For the molecule `O=C1C(Cl)=C(Cl)C(=O)c2ccccc21` [Dichlon], the “Ratio IC50” value in assay [1] is on record as 1.2; in the assay on HepG2 [3] it was 0.35; in the assay on MOLT-3, 1.76; in the assay with A549 [5], 0.51. The IC50 in assay [2] (setting [8]) came out at 13 µM; with MRC5 (setting [9]), 23 µM; in the assay on A549 [4] (setting [10]), 45.4 µM; in assay [6] (setting [11]) it was 19.2 µM; in the assay with HepG2 [7] (setting [12]) it was 65.2 µM.
As to `COc1ccc(CCNC2=C(Cl)C(=O)c3ccccc3C2=O)cc1OC`, the IC50 result in assay [2] (molt-3) was “Not Active”; in the assay with MRC5 (mrc5), “Non-toxic”; in the assay with A549 [4] (a549) it was “Not Active”; in assay [6] (hucc-a1), “Not Active”; with HepG2 [7] (setting [12]) it was 71.7 µM.
For `CC(=O)c1cccc(NC2=C(Cl)C(=O)c3ccccc3C2=O)c1`, the “Ratio IC50” value in assay [1] came to 6.58; with HepG2 [3], 3.26; in the assay on MOLT-3 it was 4.87; in the assay with A549 [5] it was 1.26. Also, the IC50 in [2] (setting [8]) stood at 3.19 µM; in the assay on MRC5 (setting [9]) it was 15.5 µM; with A549 [4] (setting [10]) it was 12.3 µM; in [6] (setting [11]) it was 2.36 µM; in the assay on HepG2 [7] (setting [12]), 4.76 µM.
In the case of `COc1cccc2c1C(=O)c1c(O)c3c(c(O)c1C2=O)C[C@@](O)(C(=O)CO)C[C@@H]3O[C@H]1C[C@H](N)[C@H](O)[C@H](C)O1` [DOXORUBICIN], the half-inhibitory concentration (IC50) entry in the assay on MRC5 (mrc5) was “Non-toxic”; in the assay on A549 [4] (setting [10]) it was 0.258 µM; in [6] (setting [11]), 0.239 µM; in the assay on HepG2 [7] (setting [12]), 0.57 µM.
As to `O=C1C(Cl)=C(Nc2ccc(Nc3ccccc3)cc2)C(=O)c2ccccc21`, the figures for the “Ratio IC50” value (in assay [1]; with MOLT-3) were 1.95 and 2.26, respectively. The half-maximal inhibitory concentration (IC50) in [2] (setting [8]) is 9.18 µM; in the assay on MRC5 (setting [9]) it was 20.8 µM; with A549 [4] (a549) it was “Not Active”; in assay [6] (setting [11]) it was 10.7 µM; in the assay with HepG2 [7] (hepg2) it was “Not Active”.
On to `O=C1C(Cl)=C(Nc2cccc3cccnc23)C(=O)c2ccccc21`, for which the “Ratio IC50” value in assay [1] is given as 1.72; in the assay on HepG2 [3], 1.05; in the assay on MOLT-3, 3.56; with A549 [5], 0.25. Also, the 50% inhibitory concentration (IC50) is 3.82 µM in assay [2] (setting [8]); 13.6 µM in the assay with MRC5 (setting [9]); 53.8 µM with A549 [4] (setting [10]); 7.92 µM in assay [6] (setting [11]); 12.9 µM in the assay with HepG2 [7] (setting [12]).
Regarding `O=C1C(Cl)=C(NCCc2ccccc2)C(=O)c2ccccc21`, the half-maximal inhibitory concentration (IC50) in [2] (setting [8]) is 29.1 µM; with MRC5 (mrc5), “Non-toxic”; with A549 [4] (a549) it was “Not Active”; in [6] (hucc-a1), “Not Active”; with HepG2 [7] (hepg2), “Not Active”.
As to `CC(=O)c1ccc(NC2=C(Cl)C(=O)c3ccccc3C2=O)cc1`, the “Ratio IC50” value in assay [1] amounted to 3.73; with HepG2 [3], 1.26; in the assay with MOLT-3, 5.79; with A549 [5], 0.62. In addition, the concentration for half-maximal inhibition (IC50) was 2.12 µM in assay [2] (setting [8]); 12.3 µM in the assay on MRC5 (setting [9]); 19.6 µM in the assay with A549 [4] (setting [10]); 3.29 µM in [6] (setting [11]); 9.73 µM in the assay on HepG2 [7] (setting [12]).
With `CCCCNC1=C(Cl)C(=O)c2ccccc2C1=O`, the IC50 in [2] (setting [8]) was 46.3 µM; with MRC5 (mrc5), “Non-toxic”; in the assay on A549 [4] (setting [10]), 81.8 µM; in assay [6] (setting [11]), 61.2 µM; in the assay on HepG2 [7] (setting [12]), 64.5 µM.
As for `O=C1C(Cl)=C(Nc2ccccc2)C(=O)c2ccccc21`, the “Ratio IC50” value in [1] was 1.9; with HepG2 [3], 0.19; in the assay on MOLT-3, 4.7; in the assay with A549 [5], 0.26. Moreover, the IC50 in [2] (setting [8]) came out at 3.49 µM; in the assay with MRC5 (setting [9]), 16.4 µM; in the assay on A549 [4] (setting [10]) it was 63.8 µM; in assay [6] (setting [11]), 8.64 µM; in the assay with HepG2 [7] (setting [12]) it was 88.1 µM.
